We go through 27 compounds from ChEMBL document CHEMBL4342521 (J Med Chem, 2020).

Molecules are shown by their SMILES. The source made the active and inactive calls. No cut-off for these calls is given here. Some results are limits rather than exact numbers.

In data set [1] the target is Histone deacetylase 3/Nuclear receptor corepressor 2 (HDAC3/NCoR2) (Homo sapiens, UniProt O15379). The experiment in a line: biochemical. The arrangement: species or system Sf9.
In data set [2] the target is T1, Protein deacetylase HDAC6 (Homo sapiens, UniProt Q9UBN7).
T1 sequence (Q9UBN7 whole entry): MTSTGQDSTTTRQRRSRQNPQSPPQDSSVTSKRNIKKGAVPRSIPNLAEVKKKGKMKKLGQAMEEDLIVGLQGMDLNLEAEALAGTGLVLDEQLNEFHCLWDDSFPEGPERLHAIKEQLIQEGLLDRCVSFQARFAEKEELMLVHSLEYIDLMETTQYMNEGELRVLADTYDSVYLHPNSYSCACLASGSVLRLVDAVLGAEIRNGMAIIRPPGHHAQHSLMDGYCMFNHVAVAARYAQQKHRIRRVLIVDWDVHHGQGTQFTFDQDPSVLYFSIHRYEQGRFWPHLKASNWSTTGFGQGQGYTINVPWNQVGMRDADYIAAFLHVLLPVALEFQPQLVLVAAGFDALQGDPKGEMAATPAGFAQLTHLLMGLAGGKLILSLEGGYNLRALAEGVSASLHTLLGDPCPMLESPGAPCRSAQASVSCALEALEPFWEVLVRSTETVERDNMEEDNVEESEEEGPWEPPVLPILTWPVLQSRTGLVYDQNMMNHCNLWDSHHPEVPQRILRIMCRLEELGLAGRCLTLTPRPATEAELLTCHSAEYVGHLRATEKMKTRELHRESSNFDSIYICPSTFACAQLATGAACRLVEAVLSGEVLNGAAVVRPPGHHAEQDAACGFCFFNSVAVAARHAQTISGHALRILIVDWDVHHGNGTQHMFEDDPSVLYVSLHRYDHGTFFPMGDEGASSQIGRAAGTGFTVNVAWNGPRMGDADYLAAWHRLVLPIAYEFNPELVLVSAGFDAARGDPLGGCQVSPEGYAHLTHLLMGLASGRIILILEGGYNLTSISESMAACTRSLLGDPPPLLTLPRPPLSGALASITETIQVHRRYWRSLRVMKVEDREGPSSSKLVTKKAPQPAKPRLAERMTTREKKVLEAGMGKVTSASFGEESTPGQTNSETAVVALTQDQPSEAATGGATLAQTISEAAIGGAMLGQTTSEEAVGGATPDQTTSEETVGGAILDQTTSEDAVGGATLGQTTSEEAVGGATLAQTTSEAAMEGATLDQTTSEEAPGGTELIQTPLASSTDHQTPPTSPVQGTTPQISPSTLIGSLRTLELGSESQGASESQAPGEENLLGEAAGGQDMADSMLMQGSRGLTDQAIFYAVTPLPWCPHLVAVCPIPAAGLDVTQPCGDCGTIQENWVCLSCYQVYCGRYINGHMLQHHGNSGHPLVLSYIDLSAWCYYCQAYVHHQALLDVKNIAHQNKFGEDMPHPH
Nature of the data set: Inhibition of recombinant HDAC6 (unknown origin) using Boc-Lys(acetyl)-AMC as substrate preincubated for 1 hr followed by substrate addition and measured after 2 hrs by fluorescence based micro plate reader analysis.

Data set [3] has as its target Histone deacetylase 2 (Homo sapiens, UniProt Q92769).
In data set [4] the test system is MV4-11. The experiment in a line: cells. The conditions noted are these: Homo sapiens, MV4-11, 48 h.
For data set [5], the target named is Histone deacetylase 1 (Homo sapiens, UniProt Q13547). Nature of the data set: Inhibition of recombinant HDAC1 (unknown origin) using Boc-Lys(acetyl)-AMC as substrate preincubated for 1 hr followed by substrate addition and measured after 2 hrs by fluorescence based micro plate reader analysis.
For data set [6], the system named is RS4-11. Nature of the data set: Induction of apoptosis in human RS4:11 cells harboring wild type p53/FLT3 assessed as cleavage of pro-caspase 3 at 5000 nM after 24 hrs by Western blot analysis. In kind it is functional, cell-based. The procedure, abridged:
(§1)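 Cells (1,500,000 per well) grown 12 h, then drug-treated as specified. Lysed in RIPA buffer, sonicated, centrifuged, protein normalized by BCA. Run on 4–12% Bis-Tris gels in MES, transferred, probed overnight at 4 °C with primary antibodies at 1/1000. Actin served as reference for LC3-II quantitation.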
(In general: A western blot detects proteins with antibodies after separation by electrophoresis.)

The subject of data set [7] is MV4-11. Nature of the data set: Induction of apoptosis in human MV4-11 cells harboring wild type p53/FLT3-ITD mutant assessed as cleavage of pro-caspase 3 at 5000 nM after 24 hrs by Western blot analysis. In kind it is functional, cell-based. The procedure, abridged: as §1
In data set [8] the test system is MV4-11. Nature of the data set: Induction of apoptosis in human MV4-11 cells harboring wild type p53/FLT3-ITD mutant assessed as cleavage of pro-caspase 3 at 50 to 200 nM after 24 hrs by Western blot analysis. The class given is functional, cell-based. Summed up:
as §1

Data set [9] concerns MV4-11. Nature of the data set: Down regulation of STAT5 in human MV4-11 cells harboring wild type p53/FLT3-ITD mutant at 50 to 200 nM after 24 hrs by Western blot analysis. The class given is functional, cell-based. Summed up:
as §1

For data set [10], the system named is MV4-11. Nature of the data set: Down regulation of FTL3 in human MV4-11 cells harboring wild type p53/FLT3-ITD mutant at 50 to 200 nM after 24 hrs by Western blot analysis. In kind it is functional, cell-based. Summed up: as §1
Data set [11] relates to MV4-11. The experiment in a line: Antiproliferative activity against human MV4-11 cells at 50 uM after 48 hrs by CellTiter-Blue dye based spectrophotometric analysis. The class given is functional, cell-based. A general note: Resazurin is reduced to fluorescent resorufin, in cell work by metabolically active cells.
For data set [12], the system named is MV4-11. The experiment in a line: Inhibition of autophagy in human MV4-11 cells assessed as LC3-II degradation at 5 uM after 24 hrs by Western blot analysis. In kind it is functional, cell-based. The procedure, abridged: as §1
Data set [13] has as its system MV4-11. Nature of the data set: Induction of apoptosis in human MV4-11 cells harboring wild type p53/FLT3-ITD mutant assessed as cleavage of pro-caspase 3 at 1000 to 5000 nM after 24 hrs by Western blot analysis. The class given is functional, cell-based. The procedure, abridged:
as §1

Data set [14] can be described thus: Mutagenecity in Salmonella typhimurium TA100 at 10 uM in presence of S9 liver homogenate after 2 to 3 days by mini-Ames test. In kind it is toxicity. The conditions noted are these: salmonella enterica subsp. enterica serovar typhimurium, s9, 10 µM. The procedure, abridged: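 Compound was tested at a final 10 μM undiluted plus four serial dilutions, with S9 mix and glucose/biotin/trace-histidine exposure solution, for 100 min at 37 °C. Reversion medium was added and cultures dispensed to 96 wells for 2–3 days at 37 °C. Yellow or partial-yellow wells were scored positive; 2-aminoanthracene was the positive control.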
For orientation: In the Ames test, an excess of revertant colonies over the control signals mutagenicity.

Histone deacetylase 1, sequence (Q13547 whole entry): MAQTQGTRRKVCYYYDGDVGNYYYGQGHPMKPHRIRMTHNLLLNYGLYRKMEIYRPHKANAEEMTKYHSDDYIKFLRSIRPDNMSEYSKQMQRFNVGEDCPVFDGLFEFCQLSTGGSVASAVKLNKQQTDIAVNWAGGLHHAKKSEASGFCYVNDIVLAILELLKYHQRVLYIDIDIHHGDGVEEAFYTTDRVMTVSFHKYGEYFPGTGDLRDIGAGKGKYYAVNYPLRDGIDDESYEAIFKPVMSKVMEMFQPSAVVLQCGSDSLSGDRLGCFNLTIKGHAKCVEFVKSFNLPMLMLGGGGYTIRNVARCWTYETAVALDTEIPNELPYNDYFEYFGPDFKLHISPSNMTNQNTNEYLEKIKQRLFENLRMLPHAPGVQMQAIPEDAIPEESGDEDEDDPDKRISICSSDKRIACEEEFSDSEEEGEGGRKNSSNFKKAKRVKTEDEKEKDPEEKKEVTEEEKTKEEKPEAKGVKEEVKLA
Histone deacetylase 3/Nuclear receptor corepressor 2 (HDAC3/NCoR2), sequence (O15379 whole entry): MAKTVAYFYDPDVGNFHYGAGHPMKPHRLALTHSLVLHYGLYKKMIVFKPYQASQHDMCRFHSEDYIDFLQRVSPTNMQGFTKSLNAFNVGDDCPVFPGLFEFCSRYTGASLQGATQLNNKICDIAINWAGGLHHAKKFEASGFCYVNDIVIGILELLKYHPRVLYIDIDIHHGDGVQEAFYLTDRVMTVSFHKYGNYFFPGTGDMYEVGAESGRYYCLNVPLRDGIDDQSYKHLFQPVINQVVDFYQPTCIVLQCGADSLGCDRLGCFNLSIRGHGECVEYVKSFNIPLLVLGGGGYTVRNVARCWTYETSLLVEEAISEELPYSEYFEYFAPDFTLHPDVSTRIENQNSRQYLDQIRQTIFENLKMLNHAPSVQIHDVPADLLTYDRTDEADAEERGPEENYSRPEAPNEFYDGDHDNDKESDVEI
Histone deacetylase 3/Nuclear receptor corepressor 2 (HDAC3/NCoR2), sequence (Q9Y618 whole entry, further chain): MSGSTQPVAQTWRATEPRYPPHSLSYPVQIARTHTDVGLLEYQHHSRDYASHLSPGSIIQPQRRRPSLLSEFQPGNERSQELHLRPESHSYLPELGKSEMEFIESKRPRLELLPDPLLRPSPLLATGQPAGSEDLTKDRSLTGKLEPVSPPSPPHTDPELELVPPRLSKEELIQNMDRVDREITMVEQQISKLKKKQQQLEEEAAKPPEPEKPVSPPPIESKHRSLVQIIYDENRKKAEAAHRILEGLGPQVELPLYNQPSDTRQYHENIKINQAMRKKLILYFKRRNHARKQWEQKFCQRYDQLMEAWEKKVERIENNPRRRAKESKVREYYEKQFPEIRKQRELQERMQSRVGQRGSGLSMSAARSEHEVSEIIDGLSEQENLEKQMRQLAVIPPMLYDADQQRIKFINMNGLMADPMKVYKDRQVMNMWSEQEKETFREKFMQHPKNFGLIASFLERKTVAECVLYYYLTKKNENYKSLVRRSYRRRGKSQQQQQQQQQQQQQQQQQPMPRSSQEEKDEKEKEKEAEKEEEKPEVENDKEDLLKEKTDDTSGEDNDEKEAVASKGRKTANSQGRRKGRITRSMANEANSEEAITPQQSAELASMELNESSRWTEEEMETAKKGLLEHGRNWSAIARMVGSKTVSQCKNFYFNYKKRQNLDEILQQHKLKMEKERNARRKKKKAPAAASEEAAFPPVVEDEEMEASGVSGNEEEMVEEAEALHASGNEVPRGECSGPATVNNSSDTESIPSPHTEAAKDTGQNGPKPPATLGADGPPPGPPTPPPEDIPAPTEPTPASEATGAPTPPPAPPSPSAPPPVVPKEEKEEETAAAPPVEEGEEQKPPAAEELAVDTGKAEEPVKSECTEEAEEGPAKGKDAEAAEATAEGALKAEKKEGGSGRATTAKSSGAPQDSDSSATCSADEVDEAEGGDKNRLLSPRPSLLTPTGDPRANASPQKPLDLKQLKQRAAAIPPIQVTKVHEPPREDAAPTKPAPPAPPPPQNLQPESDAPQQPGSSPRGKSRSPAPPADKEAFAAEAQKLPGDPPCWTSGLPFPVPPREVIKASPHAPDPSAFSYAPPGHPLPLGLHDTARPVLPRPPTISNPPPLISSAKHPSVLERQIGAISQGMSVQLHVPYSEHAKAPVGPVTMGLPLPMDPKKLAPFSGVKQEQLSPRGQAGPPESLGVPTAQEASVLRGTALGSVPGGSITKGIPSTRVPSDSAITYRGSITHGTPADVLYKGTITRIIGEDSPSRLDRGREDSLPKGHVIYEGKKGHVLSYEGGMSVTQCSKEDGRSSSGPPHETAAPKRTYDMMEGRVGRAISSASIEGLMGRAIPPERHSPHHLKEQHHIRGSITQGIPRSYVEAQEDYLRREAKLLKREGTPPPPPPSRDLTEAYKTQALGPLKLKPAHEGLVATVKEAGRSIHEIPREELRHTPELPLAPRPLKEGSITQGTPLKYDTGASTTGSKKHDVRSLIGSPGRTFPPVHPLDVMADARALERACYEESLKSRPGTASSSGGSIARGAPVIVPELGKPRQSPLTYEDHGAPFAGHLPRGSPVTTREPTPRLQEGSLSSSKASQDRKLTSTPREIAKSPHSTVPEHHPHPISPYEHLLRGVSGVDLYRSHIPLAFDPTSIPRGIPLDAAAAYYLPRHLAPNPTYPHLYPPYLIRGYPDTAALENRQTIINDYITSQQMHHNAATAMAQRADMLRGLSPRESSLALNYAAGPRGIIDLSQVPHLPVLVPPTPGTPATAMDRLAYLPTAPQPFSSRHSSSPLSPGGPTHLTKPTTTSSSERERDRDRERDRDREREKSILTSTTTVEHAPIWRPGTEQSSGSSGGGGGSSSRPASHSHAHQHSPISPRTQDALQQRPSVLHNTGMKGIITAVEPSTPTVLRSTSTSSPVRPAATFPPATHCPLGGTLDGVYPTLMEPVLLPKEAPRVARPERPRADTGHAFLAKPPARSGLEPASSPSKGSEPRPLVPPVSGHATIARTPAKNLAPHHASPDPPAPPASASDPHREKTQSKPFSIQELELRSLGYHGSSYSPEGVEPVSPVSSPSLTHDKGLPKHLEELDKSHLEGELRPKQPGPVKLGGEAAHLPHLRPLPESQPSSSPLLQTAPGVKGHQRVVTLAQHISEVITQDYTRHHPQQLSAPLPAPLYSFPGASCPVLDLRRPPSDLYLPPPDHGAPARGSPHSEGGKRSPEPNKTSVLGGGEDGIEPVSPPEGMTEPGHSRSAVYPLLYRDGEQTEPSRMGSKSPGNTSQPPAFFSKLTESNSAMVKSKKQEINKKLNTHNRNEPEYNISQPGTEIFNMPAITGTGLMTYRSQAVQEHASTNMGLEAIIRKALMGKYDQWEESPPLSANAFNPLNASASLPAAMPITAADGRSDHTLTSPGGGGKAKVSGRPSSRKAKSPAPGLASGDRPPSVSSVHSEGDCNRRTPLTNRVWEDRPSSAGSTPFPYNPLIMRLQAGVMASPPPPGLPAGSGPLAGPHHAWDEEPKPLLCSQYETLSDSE
Histone deacetylase 2, sequence (Q92769 whole entry): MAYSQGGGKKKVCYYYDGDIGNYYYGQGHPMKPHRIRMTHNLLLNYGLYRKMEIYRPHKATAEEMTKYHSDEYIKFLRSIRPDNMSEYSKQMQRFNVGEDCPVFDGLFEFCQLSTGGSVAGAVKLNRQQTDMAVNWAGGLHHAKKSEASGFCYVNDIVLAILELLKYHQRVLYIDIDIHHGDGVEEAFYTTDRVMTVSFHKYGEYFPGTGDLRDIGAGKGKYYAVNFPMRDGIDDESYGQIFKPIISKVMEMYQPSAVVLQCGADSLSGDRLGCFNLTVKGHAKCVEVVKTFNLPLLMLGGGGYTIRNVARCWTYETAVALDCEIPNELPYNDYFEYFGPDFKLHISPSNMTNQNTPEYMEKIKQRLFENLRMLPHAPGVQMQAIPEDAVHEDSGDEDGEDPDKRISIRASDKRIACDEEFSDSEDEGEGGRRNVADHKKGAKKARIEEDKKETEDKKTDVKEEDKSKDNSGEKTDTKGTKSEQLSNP

By IC50 is commonly meant the concentration needed to halve the response being measured. The EC50 is the concentration at which the effect is half-maximal. For the compound `CCCNNC(=O)c1ccc(CNCc2ccccc2)cc1`, the IC50 in data set [1] is 96.7 nM; in data set [2], > 50000 nM; in data set [3], 441 nM; in [5], 88 nM. This compound also returned an EC50 in [4] of 173 nM.
As for `CCCNNC(=O)c1ccc(CNCCc2c(C)[nH]c3ccccc23)cc1`, the IC50 in data set [1] was 19.9 nM; in data set [2], > 50000 nM; in data set [3] it was 108 nM; in [5] it was 29.4 nM.
Consider `O=C(CCCCCCC(=O)Nc1ccccc1)NO`, for which the result in data set [6] and in [7] was Active.
For the compound `CCCCCCN(CCC)NC(=O)/C=C/c1ccc(CNCCc2c(C)[nH]c3ccccc23)cc1`, the IC50 in data set [1] is 143 nM; in data set [2], > 50000 nM; in data set [3], 9830 nM; in data set [5], 2880 nM.
Regarding `CCCNNC(=O)c1ccc(NC(=O)c2ccccc2)cc1`, the IC50 in data set [1] was 48.7 nM; in data set [2], > 50000 nM; in [3] it was 474 nM; in [5] it was 93 nM.
The matching figures for `CCCN(CC)NC(=O)/C=C/c1ccc(CNCCc2c(C)[nH]c3ccccc23)cc1`: 550 nM, > 50000 nM, 8070 nM and 2920 nM.
The like results for `Cc1[nH]c2ccccc2c1CCNCc1ccc(/C=C/C(=O)NNCCN)cc1` were, in that order, 5240 nM, > 50000 nM, > 10000 nM and 9840 nM.
Consider `CCCN(CCC)NC(=O)/C=C/c1ccc(CNCCc2c(C)[nH]c3ccccc23)cc1`, for which the IC50 in data set [1] was 25.2 nM; in data set [2] it was > 50000 nM; in data set [3], 1370 nM; in data set [5] it was 413 nM.
Consider `CCCNNC(=O)c1ccc(CNC(=O)/C=C/c2ccccc2)cc1`, for which the outcome in data set [8], in [9] and in [10] was Active.
On to `CCCNNC(=O)c1ccc(OCc2ccccc2)cc1`, for which the IC50 is 24.8 nM in data set [1], > 50000 nM in data set [2], 175 nM in data set [3] and 56.3 nM in [5].
For `Cc1[nH]c2ccccc2c1CCNCc1ccc(/C=C/C(=O)NN2CCCCC2)cc1`, the IC50 in [1] is > 10000 nM; in [2] it was > 50000 nM; in data set [3], > 10000 nM; in data set [5] it was > 10000 nM. Further, in data set [11], the result was inactive.
Turning to `CCCNNC(=O)c1ccc(NCc2ccccc2)cc1`, the IC50 in data set [1] is 6.12 nM; in data set [2], > 50000 nM; in [3], 67.5 nM; in data set [5], 15.8 nM.
Consider `Cc1[nH]c2ccccc2c1CCNCc1ccc(/C=C/C(=O)NN(C)C)cc1`, for which the IC50 is 996 nM in [1], > 50000 nM in [2], 12900 nM in data set [3] and 11000 nM in data set [5]. Moreover, the outcome in data set [11] was inactive.
As to `CCN(CC)CCCC(C)Nc1ccnc2cc(Cl)ccc12` (stereo unspecified), in [12], the inhibition entry is “Active”.
As for `CCCNNC(=O)c1cccc(CNCCc2c(C)[nH]c3ccccc23)c1`, the IC50 in [1] was 674 nM; in data set [2], > 50000 nM; in [3] it was 4940 nM; in data set [5] it was 1670 nM.
As for `CCCNNC(=O)c1ccc(CN(Cc2ccccc2)C(=O)OC(C)(C)C)cc1`, the IC50 in data set [1] was 78.1 nM; in data set [2], > 50000 nM; in data set [3], 579 nM; in [5] it was 217 nM.
The like results for `COC(=O)CCNNC(=O)/C=C/c1ccc(CNCCc2c(C)[nH]c3ccccc23)cc1` were, in that order, 310 nM, > 50000 nM, 4210 nM and 1090 nM.
As for `CCCCCN(CCC)NC(=O)/C=C/c1ccc(CNCCc2c(C)[nH]c3ccccc23)cc1`, the 50% inhibitory concentration (IC50) was 321 nM in data set [1], > 50000 nM in data set [2], 7320 nM in data set [3] and 382 nM in data set [5].
The like results for `CCCNNC(=O)c1cccc(CN(CCc2c(C)[nH]c3ccccc23)C(=O)OC(C)(C)C)c1` were, in that order, > 5000 nM, > 50000 nM, > 5000 nM and 2520 nM.
The like results for `Cc1[nH]c2ccccc2c1CCNCc1ccc(/C=C/C(=O)NNCCC#N)cc1` were, in that order, 34.8 nM, > 50000 nM, 172 nM and 58.1 nM.
For the compound `Cc1[nH]c2ccccc2c1CCNCc1ccc(/C=C/C(=O)NN(CCCO)CCCO)cc1`, the half-inhibitory concentration (IC50) is > 10000 nM in [1], > 50000 nM in data set [2], > 10000 nM in [3] and > 10000 nM in data set [5]. Besides, in data set [11], the result was inactive.
As for `CCCNNC(=O)c1ccc(CN(CCc2c(C)[nH]c3ccccc23)C(=O)OC(C)(C)C)cc1`, the IC50 in data set [1] was 12.6 nM; in [2], > 50000 nM; in [3] it was 279 nM; in data set [5], 28.8 nM.
On to `Nc1ccccc1NC(=O)c1ccc(CNC(=O)OCc2cccnc2)cc1`, for which the outcome in data set [13] was Active.
For the compound `Nc1ccc2cc3ccccc3cc2c1` [2-AMINOANTHRACENE], the Activity result in data set [14] is on record as “Toxic”.
As to `Cc1[nH]c2ccccc2c1CCNCc1ccc(/C=C/C(=O)NN2CCCC2)cc1`, the IC50 in data set [1] was 3090 nM; in [2] it was > 50000 nM; in data set [3] it was > 10000 nM; in [5], 8600 nM. For the same compound, the result in [11] was inactive.
Regarding `CCCCN(CCC)NC(=O)/C=C/c1ccc(CNCCc2c(C)[nH]c3ccccc23)cc1`, the IC50 in [1] was 229 nM; in data set [2] it was > 50000 nM; in data set [3] it was 3220 nM; in data set [5] it was 210 nM.
The like results for `CCCNNC(=O)/C=C/c1ccc(CN(CCc2c(C)[nH]c3ccccc23)C(=O)OC(C)(C)C)cc1` were, in that order, 16.8 nM, > 50000 nM, 1300 nM and 181 nM.
